# In the library only some 2.3% were active in any assay of this set; here they are far more common.
# MT1-MMP act inh = inhibitors of human MT1-MMP activation; 360,000 compounds, 0.061% hits; GFP/RFP ratio change, % at 20 µM; AID 651647; HT1080 RFP-PRO-GFP cells, GFP/RFP ratio fluorescence, overnight; percent of plate control window, DMSO zero; P50281;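 active = GFP/RFP ratio change of at least 30% with cell ATP level not reduced by more than half and red fluorescence within 50% of control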
#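 Compound: 20 µM single dose, 1% DMSO / System: HT1080 RFP-PRO-GFP cells / Controls: DMSO and RFP-L50D-GFP cell wells / Read-out basis: GFP/RFP fluorescence ratio / Schedule: overnight compound exposure at 37 °C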
# SUMO1-SIM PPI = modulators of human SUMO1-mediated protein-protein interactions; inhibition, % at 20 µM; 360,000 compounds, 0.33% hits; P63165; SUMO1 binding to a labelled peptide, TR-FRET, 1 h; in the data active = inhibition above about 37%
# Rpn11 inh = Rpn11 (human) deubiquitinase inhibition; O00487; 360,000 compounds, 0.59% hits; inhibition, % at 20 µM; human 26S proteasome, Ub4-pepOG fluorescence polarization; 20S core pre-blocked with epoxomicin;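 active = inhibition at 20 µM, scaled to each plate's controls, above about 33%, limit read from the data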
# SKN-1 block = blocks SKN-1 activity in C. elegans | AID 624304 | inhibition, % at 21.8 µM | C. elegans VP596 Pgst-4::GFP/RFP ratio, acrylamide-induced, 24 h | 360,000 compounds, 0.49% hits;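 active = interference check ratio from 0.5 to 1.5 plus GFP to RFP signal ratio inhibition reaching or exceeding a fixed threshold, cut at about 30% in these data, passing the limit was not always enough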
# DNMT1 inh = inhibitors of human DNMT1. 360,000 compounds, 0.83% hits. inhibition (reported as % activation of signal), % at 10 µM. DNMT1 molecular beacon, Hinp1I cleavage, fluorescence. P26358; in the data active = inhibition above about 50%
# Target sequence (P26358 504-1616 limits assumed): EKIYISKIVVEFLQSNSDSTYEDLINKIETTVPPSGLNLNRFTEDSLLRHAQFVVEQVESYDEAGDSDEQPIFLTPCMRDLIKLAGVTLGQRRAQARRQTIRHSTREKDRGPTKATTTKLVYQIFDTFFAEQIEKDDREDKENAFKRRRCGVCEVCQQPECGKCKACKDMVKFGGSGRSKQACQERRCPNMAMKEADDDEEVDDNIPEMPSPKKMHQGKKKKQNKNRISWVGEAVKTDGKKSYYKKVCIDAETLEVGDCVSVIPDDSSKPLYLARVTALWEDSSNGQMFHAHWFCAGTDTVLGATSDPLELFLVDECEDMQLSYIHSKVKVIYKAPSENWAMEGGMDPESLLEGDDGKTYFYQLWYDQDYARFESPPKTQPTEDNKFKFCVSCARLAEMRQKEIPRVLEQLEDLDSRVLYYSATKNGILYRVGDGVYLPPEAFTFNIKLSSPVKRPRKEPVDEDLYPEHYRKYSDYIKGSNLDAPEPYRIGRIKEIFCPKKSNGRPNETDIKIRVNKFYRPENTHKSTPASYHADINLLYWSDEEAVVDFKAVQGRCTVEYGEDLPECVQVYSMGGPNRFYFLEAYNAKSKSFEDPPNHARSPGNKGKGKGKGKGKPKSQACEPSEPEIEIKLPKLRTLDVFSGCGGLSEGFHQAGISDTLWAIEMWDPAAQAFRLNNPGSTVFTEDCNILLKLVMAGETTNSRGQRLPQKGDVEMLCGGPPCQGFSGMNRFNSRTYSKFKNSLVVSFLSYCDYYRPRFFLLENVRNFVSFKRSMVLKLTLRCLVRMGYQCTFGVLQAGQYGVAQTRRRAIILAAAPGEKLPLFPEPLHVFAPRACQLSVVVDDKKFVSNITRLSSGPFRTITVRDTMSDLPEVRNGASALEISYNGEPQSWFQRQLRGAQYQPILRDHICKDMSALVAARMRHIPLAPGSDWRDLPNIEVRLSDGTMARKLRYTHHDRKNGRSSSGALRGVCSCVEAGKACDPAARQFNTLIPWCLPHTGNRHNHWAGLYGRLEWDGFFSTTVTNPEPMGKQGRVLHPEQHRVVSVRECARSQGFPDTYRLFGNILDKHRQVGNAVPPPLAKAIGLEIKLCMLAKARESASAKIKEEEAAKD
# CSN inh = blocks human CSN-mediated cullin deneddylation; Purified CSN, SCF-Nedd8-OG deneddylation, fluorescence polarization; inhibition, % at 12.5 µM; AID 651999; 360,000 compounds, 0.38% hits; Q92905;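 active = pattern-corrected inhibition above about 35%, with an unprinted fluorescence ratio check between 0.5 and 1.5, limit read from the data, passing the limit was not always enough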;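 also: 0% = enzyme with substrate and 100% = substrate without enzyme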
#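 Schedule: reaction 90 min, room temperature / Assay system: HEK293T-derived human Csn5 enzyme / Input: Csn5 at 0.24 nM final / Measure: inhibition of Csn5 cleavage, % / Control set: substrate-only high control, full reaction low control / Technique: fluorescence polarization of the substrate / Buffer or medium: Tris/NaCl/DTT buffer, pH 7.5 / Reagent: SCFSkp2-Nedd8OG substrate at 10 nM final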
# Starred values were filed as active, the others as inactive; x = not tested or not shown.
SMILES,MT1-MMP act inh,SUMO1-SIM PPI,Rpn11 inh,SKN-1 block,DNMT1 inh,CSN inh
O=C(N/N=C/C1=C(N2CCOCC2)C(=C\c2ccccc2)/CC1)Nc1ccccc1,-7.8,-5.5,18.9,8.7,12.9,-0.2
O=c1c(Br)ccc(Br)cc1Br,-4.8,25.1,-7.0,5.6,59.0*,20.6
Cc1nc(S/C(=C/c2ccc(-c3cc(Cl)ccc3C)o2)C(=O)O)n[nH]1,-8.8,69.0*,31.1,16.6,-1.9,-5.0
CCOC(=O)C1=CCC(C(C)(C)C)N(S(=O)(=O)c2ccc(C)cc2)C1 (stereo unspecified),4.6,3.6,-0.1,-1.5,4.7,110.3*
CN(C)CCNC(=O)c1cccc(-c2cc(NC=O)c3ncc(-c4cccc(C(F)(F)F)c4)n3c2)c1,-2.5,-143.5,-7.6,8.4,-15.5,7.2
Nc1ccc2nc3c(=O)n(C4CCCCC4)c(=O)[nH]c3nc2c1,-149.2,-20.9,-114.3,-51.6,33.7,-77.5
CCC(CN(C)C)Oc1cc(NCc2ccccc2)c2ncn(C(C)C)c2c1 (stereo unspecified),-16.5,4.5,-11.2,10.2,60.6*,12.9
COC(=O)C[C@H]1CC[C@@H](NS(=O)(=O)c2ccccc2)[C@@H](CO)O1,0.4,-4.6,x,-2.4,x,-6.9
COc1ccc(N=Cc2c(O)ccc3ccccc23)cc1,1.2,-18.1,x,2.3,-7.7,50.7*
CCCCCC(=O)Nc1cccc(C2=NOC3(C2)C[C@@H](C(N)=O)N(C(=O)c2ccc(OC)cc2)C3)c1 (stereo partly specified),2.1,16.7,-11.0,3.9,7.3,1.6
O=C(COC(=O)c1ccccc1)NCC1CCCO1 (stereo unspecified),8.7,4.0,0.1,7.8,-1.0,1.8
CCOC(=O)CSc1nc2ccccc2c(=O)n1CCN1CCOCC1,0.3,0.0,2.3,36.2*,0.5,2.8
Cc1ccc(N2CCN(C(C(=O)Nc3c(C)cccc3C)c3cc4ccccc4o3)CC2)cc1 (stereo unspecified),-13.1,5.2,x,-6.1,x,-0.2
Cc1cccc(NC(=O)NCCN2CCCCC2)c1,1.3,4.1,4.3,38.4*,0.0,-2.6
O=C(CN1C(=O)/C(=C/c2ccccc2F)SC1=S)NC1C=CS(=O)(=O)C1 (stereo unspecified),0.4,-1.3,-1.2,25.4,53.6*,9.9
COc1cccc2nc3c(C(=O)NCCN(C)C)cccc3cc12,4.6,-34.1,-31.5,5.8,59.8*,-5.8
O=[N+]([O-])c1ccc(Oc2ccc(F)cc2)c2ccncc12,-12.9,-24.3,-3.0,36.2*,-1.1,0.2
CC(=O)N(/N=C1\Sc2ccccc2C1=O)c1ccccc1,-3.9,21.6,24.6,13.2,42.1,10.8
COc1cc(NC(=O)c2ccc(CNc3c(N4CCOCC4)c(=O)c3=O)cc2)cc(OC)c1,1.7,43.3*,5.2,6.5,-4.8,1.3
CC(=O)N1C(=O)C2(NCC(C)N2)c2ccccc21 (stereo unspecified),4.2,2.3,0.7,9.3,1.9,-5.0
COc1ccc(/C=N/N=C2/SCC(=O)N2Cc2ccccc2)cc1,1.0,-5.1,4.2,-10.2,-1.0,2.2
Oc1ccc(C=NNC(=S)Nc2ccc(F)cc2)c(O)c1,1.1,53.2*,15.0,1.7,-5.3,8.1
O=C(N/N=C/c1ccc(Cl)cc1)Nc1ccccc1,0.9,-4.3,3.2,40.8*,-0.1,2.0
O=C(COC(=O)C12CC3CC(CC(O)(C3)C1)C2)Nc1cccc(Br)c1,1.2,2.5,-10.8,37.7*,-5.4,1.0
CC1=C2C3OC(=O)C(C)C3CCC2(C)C=C(Br)C1=O (stereo unspecified),-1.5,-2.7,-1.2,22.4,-0.1,1.0
Cc1ccc(C(=O)Nc2cccc(-c3cn4ccccc4n3)c2)cc1,6.9,5.1,0.3,-3.6,-5.7,35.2*

# Screening data (PubChem BioAssay)
